# pIC50: −log10 of the molar value.
# Key:
# Trypanosoma cruzi [1] = experiment: Antitrypanosomal activity against Trypanosoma cruzi Sylvio X-10 amastigotes infected in African green monkey Vero cells assessed as eradication of amastigotes after 5 days by Giemsa staining-based assay; format: functional, organism-based; details: Sylvio X-10, Vero, 120 h
# How it was run: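 VERO cells in RPMI 1640 with 10% hiFCS were allowed to adhere for 24 h at 37 °C in 5% CO₂, then infected with tissue-derived trypomastigotes at 10:1. Free parasites were washed off after 24 h, and cultures were treated at five compound doses (text gives 72 h / 5 days). Cultures were methanol-fixed and Giemsa-stained, and infected cells were counted among 300. Quadruplicates were run in three independent experiments. IC50/IC90 were obtained by sigmoidal regression.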
# [2] = Stability of the compound in eumulgin HRE 40, sodium oleate, soya phosphatidylcholine, cholesterol, and phosphate buffer at pH 7.4 at 4 degC; format: physicochemical
# How it was run: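 Storage stability of the compound in vehicle V2, a microemulsion of surfactant (Eumulgin HRE 40/sodium oleate/soya phosphatidylcholine, 10%), cholesterol oil phase (10%) and pH 7.4 phosphate buffer (80%), followed over 1 week at 4 °C.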
# [3] = Stability of the compound in aqueous solution assessed as compound remaining at 1 mM at pH 6 after 1 hr by TLC analysis; format: physicochemical; details: aqueous solution, pH 6; read-out: Stability
# How it was run: (§1)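 DMSO stocks diluted to final 1 mM in KCl·HCl pH 1.0, citrate pH 6.0, Tris·HCl pH 7.4 or borax·HCl pH 9.0 buffer. Incubated 1 h at 37 °C, then ethyl acetate extracts checked by TLC for decomposition products.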
# Salmonella typhimurium [4] = experiment: Mutagenic activity in Salmonella typhimurium TA100 at 6 to 500 ug/plate by Ames test in presence of mouse liver S9 fraction; format: toxicity, organism-based; details: salmonella enterica subsp. enterica serovar typhimurium
# How it was run: (§2)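 Plate-incorporation Ames test on minimal glucose agar with 500 μL Aroclor-treated mouse liver S9 added. DMSO solutions were tested at five consecutive 3-fold dilutions from the highest non-toxic dose, in triplicate, with a DMSO negative control. Revertants were counted manually; a compound was scored mutagenic when revertants were at least twice the negative control for two or more consecutive doses.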
# Salmonella typhimurium [5] = experiment: Mutagenic activity in Salmonella typhimurium TA1535 at 6 to 500 ug/plate by Ames test; format: toxicity, organism-based; details: salmonella enterica subsp. enterica serovar typhimurium
# How it was run: (§3)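 Direct plate incubation on minimal glucose agar (Vogel-Bonner E). Compound toxicity to the bacteria was checked first. DMSO solutions were tested at five consecutive 3-fold dilutions, starting from the highest non-toxic dose, in triplicate, without metabolic activation. DMSO served as negative control. Revertants were counted manually; mutagenic = revertants at least double the negative control at two or more consecutive doses.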
# Salmonella typhimurium [6] = experiment: Mutagenic activity in Salmonella typhimurium TA100 at 6 to 500 ug/plate by Ames test; format: toxicity, organism-based; details: salmonella enterica subsp. enterica serovar typhimurium; how it was run: as §3
# [7] = Stability of the compound in aqueous solution assessed as compound remaining at 1 mM at pH 9 after 1 hr by TLC analysis; format: physicochemical; details: aqueous solution, pH 9; read-out: Stability; how it was run: as §1
# Mus musculus = experiment: Toxicity in BALB/c mouse assessed as mortality at 100 mg/kg/day, po for 14 days; format: organism-based; design: route oral; details: in vivo, 336 h
# How it was run: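 Uninfected female BALB/c mice (n = 2/group) received intragastric gavage daily for 14 days in saline/Tween 80 (4:1). They were weighed and monitored daily, then sacrificed for macroscopic necropsy of organs.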
# Trypanosoma cruzi [8] = experiment: (§4) Antitrypanosomal activity against Trypanosoma cruzi CL Brener infected in BALB/c mouse assessed as mouse survival at 107 umol/kg/day, po administered in cholesterol/surfactant/phosphate buffer in 19 day schedule including 5 days of dosing 2 days of resting and final 4 days of dosing measured up to 60 days relative to control; format: functional
# How it was run: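 Oral gavage of infected male BALB/c mice at 50 mg/kg/day in cholesterol/surfactant/phosphate buffer pH 7.4 microemulsion, from day 6 postinfection. Schedule: 5 days dosing, 2 rest, 5 dosing, 2 rest, 4 dosing. n = 6/group, with vehicle controls. Parasitemia was read weekly in tail-vein blood for 60 days and mortality recorded.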
# [9] = Stability of the compound in aqueous solution assessed as compound remaining at 1 mM at pH 7.4 after 1 hr by TLC analysis; format: physicochemical; details: aqueous solution, pH 7.4; read-out: Stability; how it was run: as §1
# Salmonella typhimurium [10] = experiment: Mutagenic activity in Salmonella typhimurium TA1537 at 6 to 500 ug/plate by Ames test; format: toxicity, organism-based; details: salmonella enterica subsp. enterica serovar typhimurium; how it was run: as §3
# Salmonella typhimurium [11] = experiment: Mutagenic activity in Salmonella typhimurium TA102 at 6 to 500 ug/plate by Ames test in presence of mouse liver S9 fraction; format: toxicity, organism-based; details: salmonella enterica subsp. enterica serovar typhimurium; how it was run: as §2
# Salmonella typhimurium [12] = experiment: Mutagenic activity in Salmonella typhimurium TA1537 at 6 to 500 ug/plate by Ames test in presence of mouse liver S9 fraction; format: toxicity, organism-based; details: salmonella enterica subsp. enterica serovar typhimurium; how it was run: as §2
# Trypanosoma cruzi [13] = experiment: as §4, with “peak of maximum parasitemia” for “mouse survival”; format: functional
# How it was run: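 Male BALB/c mice (n = 6/group) were infected i.p. with 10³ blood trypomastigotes. From day 6 they were dosed orally in microemulsion vehicle on a schedule of 5 days on, 2 off, 5 on, 2 off, 4 on. Controls received vehicle. Parasitemia was counted weekly in tail-vein blood for 60 days, and mortality was recorded.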
# Salmonella typhimurium [14] = experiment: Mutagenic activity in Salmonella typhimurium TA102 at 6 to 500 ug/plate by Ames test; format: toxicity, organism-based; details: salmonella enterica subsp. enterica serovar typhimurium; how it was run: as §3
# Salmonella typhimurium [15] = experiment: Mutagenic activity in Salmonella typhimurium TA1535 at 6 to 500 ug/plate by Ames test in presence of mouse liver S9 fraction; format: toxicity, organism-based; details: salmonella enterica subsp. enterica serovar typhimurium; how it was run: as §2
# [16] = Stability of the compound in aqueous solution assessed as compound remaining at 1 mM at 37 degC after 1 hr by TLC analysis in presence of rat liver microsomal fraction; details: microsomes, 1000 µM
# How it was run: (§5)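 Rat liver cytosolic (100 000g supernatant) and microsomal (100 000g pellet, washed and resuspended in Tris·HCl) fractions, fresh or stored at −80 °C; protein measured by BCA. Compound incubated with the fraction 1 h at 37 °C and analysed by TLC of extracts.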
# Trypanosoma cruzi [17] = experiment: Antitrypanosomal activity against Trypanosoma cruzi Tulahuen 2 epimastigotes assessed as growth inhibition after 5 days; format: functional, organism-based; details: Trypanosoma cruzi, Tulahuen 2, 120 h
# How it was run: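 Epimastigotes were grown axenically at 28 °C in BHI-tryptose with 5% FBS and seeded from a 5–7 day culture at 1 × 10⁶ cells/mL. Drug from a DMSO stock was added (final DMSO ≤0.4%; the control contained 0.4% DMSO). Duplicates were run. A600 was read at day 5, and % inhibition was calculated relative to day-0 and control readings. IC50 = concentration that halves the absorbance ratio.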
# [18] = Selectivity index, ratio of IC50 for mouse J774.1 cells to IC50 for Trypanosoma cruzi Sylvio X-10 amastigotes; format: toxicity; details: read-out: Ratio IC50
# How it was run: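 J774.1 macrophages grown in DMEM with 10% heat-inactivated FCS and allowed to attach 48 h, then exposed 48 h at 37 °C to 12.5–400.0 μM. Triplicates. MTT 0.1 mg/mL for 3 h, read at 560 nm; IC50 by linear regression against the solvent control. SI = IC50 J774.1 / parasite IC50 (Sylvio X-10 amastigotes or Tulahuen 2 epimastigotes, the latter measured by A600 growth inhibition at day 5).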
# [19] = Selectivity index, ratio of IC50 for African green monkey Vero cells to IC50 for Trypanosoma cruzi Sylvio X-10 amastigotes; format: toxicity, cell-based; details: read-out: Ratio IC50
# How it was run: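 VERO cytotoxicity: cells exposed 48 h at 37 °C, 5% CO2 to serial dilutions from a maximum of 2000 μM (DMSO stocks; DMSO <0.1% control); growth inhibition read by MTT at 570 nm. Amastigote IC50: Sylvio X-10-infected VERO cells, five doses, infected cells counted among 300 (Giemsa), quadruplicate, three experiments, sigmoidal fit. SI = IC50 VERO / IC50 amastigote.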
# Salmonella typhimurium [20] = experiment: Mutagenic activity in Salmonella typhimurium TA98 at 6 to 500 ug/plate by Ames test; format: toxicity, organism-based; details: salmonella enterica subsp. enterica serovar typhimurium
# How it was run: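 Ames plate-incorporation assay with S. typhimurium TA98 in Vogel-Bonner E minimal glucose agar. Toxicity toward the bacteria was checked first. DMSO solutions were run in triplicate at five consecutive third-dilutions, starting at the highest non-toxic dose. Positive controls were 4-nitro-o-phenylenediamine (20.0 μg/plate) and 2-aminofluorene (10.0 μg/plate); DMSO was the negative control. Revertants were counted manually. A compound was called mutagenic when revertants were at least twice the negative control at two or more consecutive doses.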
# [21] = Stability of the compound in aqueous solution assessed as compound remaining at 1 mM at 37 degC after 1 hr by TLC analysis in presence of rat liver cytosolic fraction; format: ADME; details: cytosol, 1000 µM; how it was run: as §5
compound,measurement,setting,value
Br.C=CCn1c(-c2ccc3ccccc3c2)cs\c1=N/N=C/C=C/c1ccco1,pIC50,Trypanosoma cruzi [1],> 6.68
same,Stability,[2],Stable
same,"remaining at 1 h, 1000 µM",[3],> 95%
same,Activity,Salmonella typhimurium [4],Non-toxic
same,Activity,Salmonella typhimurium [5],Non-toxic
same,Activity,Salmonella typhimurium [6],Non-toxic
same,"remaining at 1 h, 1000 µM",[7],> 95%
same,Activity,Mus musculus,Non-toxic
same,survival at 107 µmol/kg,Trypanosoma cruzi [8],100%
same,"remaining at 1 h, 1000 µM",[9],> 95%
same,Activity,Salmonella typhimurium [10],Non-toxic
same,Activity,Salmonella typhimurium [11],Non-toxic
same,Activity,Salmonella typhimurium [12],Non-toxic
same,Time,Trypanosoma cruzi [13],42 days
same,Activity,Salmonella typhimurium [14],Non-toxic
same,Activity,Salmonella typhimurium [15],Non-toxic
same,Stability,[16],Stable
same,pIC50,Trypanosoma cruzi [17],5.62
same,selectivity ratio,[18],> 120
same,selectivity ratio,[19],> 1000
same,Activity,Salmonella typhimurium [20],Non-toxic
same,Stability,[21],Stable

# Reference: ChEMBL document CHEMBL3259808, “Optimization of antitrypanosomatid agents: identification of nonmutagenic drug candidates with in vivo activity” (J Med Chem, 2014)
